21 molecules from ChEMBL document CHEMBL4334491, “Discovery of Benzamidine- and 1-Aminoisoquinoline-Based Human MAS-Related G-Protein-Coupled Receptor X1 (MRGPRX1) Agonists” (J Med Chem, 2019) can be followed below.

Calls of active or inactive are those of the source. No cut-off for these calls is given here.

Series [1] has as its target T1, Mas-related G-protein coupled receptor member X1 (Homo sapiens, UniProt Q96LB2). Kind of series: Agonist activity at human MrgprX1 expressed in HEK293 cells incubated for 2 mins by Fluo4AM dye based FLIPR assay. The series is classed as cell-based. In short, it runs like this: (§1)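 HEK293 cells stably expressing human MrgprX1 were plated at 25,000/well and grown 2 days. They were loaded with 2 μM Fluo-4 AM plus 1% Trypan Red in HBSS for 50 min at 37°C, then equilibrated 10 min at room temperature. Serially diluted compounds in HBSS were added, with BAM8-22 as positive control. FLIPR imaging ran 2 min, read as max–min fluorescence. EC50 is mean ± SD of ≥4 experiments.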

In series [2] the target is T1, Mas-related G-protein coupled receptor member X1. The series can be described thus: Agonist activity at human MrgprX1 expressed in HEK293 cells incubated for 2 mins by Fluo4AM dye based FLIPR assay relative to BAM8-22. In kind it is cell-based. The essentials: as §1
The target of the next series is Mu-type opioid receptor (Rattus norvegicus, UniProt P33535). Kind of series: Displacement of [3H]DAMGO from mu opioid receptor in rat brain after 60 mins by liquid scintillation counting method. The series is classed as tissue-based.
Mu-type opioid receptor, sequence (P33535 whole entry): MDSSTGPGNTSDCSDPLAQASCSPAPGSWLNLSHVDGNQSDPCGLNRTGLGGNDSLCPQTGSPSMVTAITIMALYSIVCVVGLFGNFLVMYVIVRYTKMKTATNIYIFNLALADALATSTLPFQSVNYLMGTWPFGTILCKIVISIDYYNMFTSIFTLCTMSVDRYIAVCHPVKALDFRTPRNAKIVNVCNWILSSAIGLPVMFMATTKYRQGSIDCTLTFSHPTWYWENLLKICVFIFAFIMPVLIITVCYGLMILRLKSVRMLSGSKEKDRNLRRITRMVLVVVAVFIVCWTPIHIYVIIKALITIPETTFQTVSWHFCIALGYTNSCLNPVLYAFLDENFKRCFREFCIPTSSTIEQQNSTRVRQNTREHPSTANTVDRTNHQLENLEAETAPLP
Series [3] addresses Kappa-type opioid receptor (Rattus norvegicus, UniProt P34975). The series can be described thus: Displacement of [3H]U-69,593 from kappa opioid receptor in rat brain after 60 mins by liquid scintillation counting method. In kind it is tissue-based. A general note: Loss of bound radioactivity is the signal in a displacement assay; it reports binding, not function.
Series [4] has as its target Delta-type opioid receptor (Rattus norvegicus, UniProt P33533). Kind of series: Displacement of [3H]DADLE from delta opioid receptor in rat brain after 60 mins by liquid scintillation counting method. The series is classed as tissue-based.
Series [5] deals with T1, Mas-related G-protein coupled receptor member X1. The series can be described thus: Agonist activity at human MrgprX1 expressed in HEK293 cells up to 100 uM incubated for 2 mins by Fluo4AM dye based FLIPR assay relative to BAM8-22. In kind it is cell-based. The essentials: as §1
Series [6] shares this target. The series can be described thus: Agonist activity at human MRGPRX1 in DRG neurons obtained from humanized MrgprX1 mouse assessed as inhibition of high-voltage-activated Ca2+ currents 10 uM at -80 mV holding potential. The series is classed as functional. The essentials: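 DRG neurons from 3–4-week-old humanized MrgprX1 mice were dispase/collagenase-dissociated, cultured with NGF and GDNF, and used after 20–40 h. Whole-cell patch clamp was done in Ba2+/NMDG extracellular solution, pH 7.4, at 21–23°C. Cells were held at −80 mV, stepped to −40 mV, then −60 mV, then −10 mV for 40 ms to evoke HVA currents. Compound was bath-applied; P/4 leak subtraction.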

Series [7] shares this target. The series can be described thus: Agonist activity at human MRGPRX1 in DRG neurons obtained from humanized MrgprX1 mouse assessed as inhibition of high-voltage-activated Ca2+ currents 5 uM at -80 mV holding potential. In kind it is functional. In short, it runs like this: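 DRG neurons from 3–4-week-old MrgprX1 mice, enzyme-dissociated, cultured with NGF and GDNF and used at 20–40 h. Whole-cell patch clamp of MrgprA3-GFP neurons at 21–23 °C in NMDG-Cl/5 mM BaCl2 bath, pH 7.4. Holding −80 mV, step to −40 mV 20 ms, −60 mV 20 ms, then −10 mV 40 ms evoking HVA current. P/4 leak subtraction. Currents compared before/after bath application.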

Series [8] can be described thus: AUC in CD1 mouse spinal cord at 10 mg/kg, iv administered as single dose by LC-MS/MS analysis. The series is classed as ADME, organism-based. The following applies: in vivo. In short, it runs like this: (§2)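 Male CD1 mice (25–30 g) received a single 10 mg/kg iv dose, n=3 per time point, and were killed by CO2 at set times. Plasma came from cardiac-puncture blood spun at 3,000 g for 15 min. Spinal cords were flash frozen. Samples were extracted in acetonitrile with losartan internal standard and quantified by LC/MS/MS. Calibration covered 0.01–10 nmol/mL, built with 1/x-weighted linear regression in naive matrix.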

For series [9], the target named is T2, Mas-related G-protein coupled receptor member X1 (Mus musculus) (UniProt Q8CIP3).
T2 sequence (whole entry): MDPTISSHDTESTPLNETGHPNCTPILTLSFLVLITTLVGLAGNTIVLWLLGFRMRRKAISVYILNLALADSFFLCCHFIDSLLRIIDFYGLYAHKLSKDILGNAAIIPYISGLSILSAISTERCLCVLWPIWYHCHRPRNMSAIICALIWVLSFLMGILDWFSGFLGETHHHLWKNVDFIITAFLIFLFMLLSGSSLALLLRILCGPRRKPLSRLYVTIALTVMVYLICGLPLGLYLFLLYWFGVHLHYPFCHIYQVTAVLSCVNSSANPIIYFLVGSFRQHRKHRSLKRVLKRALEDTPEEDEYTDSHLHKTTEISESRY
The series can be described thus: Agonist activity at mouse MRGPRC11 expressed in KNRK cells at 40 uM by Fura2-AM dye based FLIPR assay. The series is classed as cell-based.

Series [10] is described as follows: AUC in CD1 mouse plasma at 10 mg/kg, iv administered as single dose by LC-MS/MS analysis. The series is classed as ADME, organism-based. The following applies: in vivo. In short, it runs like this:
as §2

Series [11] is described as follows: Half life in mouse liver microsomes. The series is classed as ADME, Microsome. In general terms: Liver microsomes are vesicles of endoplasmic reticulum, rich in cytochrome P450 enzymes.
A short description of series [12]: Half life in CD1 mouse at 10 mg/kg, iv administered as single dose by LC-MS/MS analysis. In kind it is ADME, organism-based. Conditions: in vivo. The essentials: as §2
Series [13] can be described thus: Selectivity index, ratio of Ki for [3H]U-69,593 from kappa opioid receptor in rat brain after 60 mins by liquid scintillation counting method to EC50 for agonist activity at human MrgprX1 expressed in HEK293 cells incubated for 2 mins by Fluo4AM dye based FLIPR assay. In kind it is cell-based.
Series [14] in a line: Selectivity index, ratio of Ki for displacement of [3H]DADLE from delta opioid receptor in rat brain after 60 mins by liquid scintillation counting method to EC50 for agonist activity at human MrgprX1 expressed in HEK293 cells incubated for 2 mins by Fluo4AM dye based FLIPR assay. The series is classed as cell-based.
Series [15] in a line: Ratio of AUC in spinal cord to AUC in plasma of CD1 mouse at 10 mg/kg, iv administered as single dose by LC-MS/MS analysis. The series is classed as ADME, organism-based. The essentials: as §2
Series [16] in a line: Selectivity index, ratio of Ki for displacement of [3H]DAMGO from mu opioid receptor in rat brain after 60 mins by liquid scintillation counting method to EC50 for agonist activity at human MrgprX1 expressed in HEK293 cells incubated for 2 mins by Fluo4AM dye based FLIPR assay. The series is classed as cell-based.

T1 sequence (Q96LB2 whole entry): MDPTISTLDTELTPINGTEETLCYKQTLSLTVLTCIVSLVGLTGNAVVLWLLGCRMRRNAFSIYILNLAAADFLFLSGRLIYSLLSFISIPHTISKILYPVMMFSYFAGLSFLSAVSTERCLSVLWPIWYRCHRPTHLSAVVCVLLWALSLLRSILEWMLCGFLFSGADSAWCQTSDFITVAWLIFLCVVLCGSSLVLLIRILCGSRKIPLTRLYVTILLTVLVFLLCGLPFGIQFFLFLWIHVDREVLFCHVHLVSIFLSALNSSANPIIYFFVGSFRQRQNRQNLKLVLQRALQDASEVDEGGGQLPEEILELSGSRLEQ
Delta-type opioid receptor, sequence (P33533 whole entry): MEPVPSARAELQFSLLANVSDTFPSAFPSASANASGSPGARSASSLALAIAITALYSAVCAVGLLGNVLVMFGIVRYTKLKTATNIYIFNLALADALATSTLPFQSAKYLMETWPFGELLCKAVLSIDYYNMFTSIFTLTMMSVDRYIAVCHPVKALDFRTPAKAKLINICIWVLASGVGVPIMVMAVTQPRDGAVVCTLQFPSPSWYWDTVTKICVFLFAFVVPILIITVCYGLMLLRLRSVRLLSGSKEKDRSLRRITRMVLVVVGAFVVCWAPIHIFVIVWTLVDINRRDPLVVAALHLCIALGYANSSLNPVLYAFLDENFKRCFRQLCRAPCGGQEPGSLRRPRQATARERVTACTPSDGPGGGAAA
Kappa-type opioid receptor, sequence (P34975 whole entry): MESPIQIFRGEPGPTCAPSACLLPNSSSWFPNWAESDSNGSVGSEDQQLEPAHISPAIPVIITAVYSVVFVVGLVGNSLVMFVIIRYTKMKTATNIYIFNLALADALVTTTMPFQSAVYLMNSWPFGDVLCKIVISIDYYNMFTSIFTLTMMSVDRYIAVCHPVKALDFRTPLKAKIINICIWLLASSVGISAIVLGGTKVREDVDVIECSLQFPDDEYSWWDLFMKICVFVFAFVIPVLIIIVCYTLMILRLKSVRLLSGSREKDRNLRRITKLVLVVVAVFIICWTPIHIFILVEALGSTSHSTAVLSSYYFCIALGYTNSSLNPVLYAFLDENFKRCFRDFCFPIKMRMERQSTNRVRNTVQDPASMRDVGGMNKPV

One may read the EC50 as the concentration at which the effect is half-maximal. Lower therefore signals greater potency. Broadly, the Emax is the maximal effect, on the per cent scale that the assay sets. With `COc1cc(CNc2ccc(C(=N)N)cc2)ccc1OCCC(C)C`, a half-maximal effect in series [1] (EC50) was put at 1.9 µM. Moreover, in series [2], the Emax was more than 95%.
On the same counts, the results for `CCCCS(=O)(=O)Nc1cc(C)ccc1Oc1ccc(C(=N)N)cc1` are 0.92 µM and more than 95%.
Taken in the same sequence, the figures for `COc1ccccc1S(=O)(=O)Nc1ccc(C)cc1Oc1cccc(C(=N)N)c1` were 3.6 µM and more than 95%.
In the case of `COc1cc(CNc2ccc(C(=N)N)cc2)ccc1OCc1ccsc1`, the EC50 in series [1] is 0.29 µM. Also, the Emax in [2] is more than 95%.
On the same counts, the results for `Cc1ccc(S(=O)(=O)Nc2ccc(C)cc2Oc2ccc(C(=N)N)cc2)cc1` are 0.16 µM and more than 95%.
On the same counts, the results for `COc1cc(CNc2cccc(C(=N)N)c2)ccc1OCc1ccccc1` are 3.3 µM and more than 95%.
The term Ki denotes a dissociation constant, usually derived from enzyme kinetics or from competition with a known ligand. Low values mean tighter binding, high ones weaker binding. `COc1ccccc1S(=O)(=O)Nc1ccc(C)cc1Oc1ccc(C(=N)N)cc1` showed an EC50 in [1] of 0.1 µM. For the same molecule, the inhibition constant (Ki) was 0.0727 µM on Mu-type opioid receptor, 1.43 µM in [3] and 0.22 µM in series [4]. The same molecule showed an Emax in [2] of more than 95%.
On to `COc1cc(CNc2ccc(C(=N)N)cc2)ccc1OCc1ccc(-n2cccc2)cc1`, for which the EC50 in series [1] came to 0.68 µM. In [2], this molecule came in with an Emax of more than 95%.
On the same counts, the results for `COc1cc(CNc2ccc(C(=N)N)cc2)ccc1OCc1cccnc1` are 5.2 µM and more than 95%.
Taken in the same sequence, the figures for `COc1ccccc1S(=O)(=O)Nc1ccc(C)cc1Oc1ccccc1C(=N)N` were 23 µM and more than 95%.
In series [1], `COc1ccccc1S(=O)(=O)Nc1ccc(C)cc1Oc1ccc2sc(N)nc2c1` displayed an EC50 of more than 100 µM. The result in series [5] was inactive.
The molecule `CCCCS(=O)(=O)Nc1ccccc1Oc1ccc(C(=N)N)cc1` showed an EC50 in series [1] of 0.3 µM. Also, the Emax in [2] was more than 95%.
On the same counts, the results for `N=C(N)c1ccc(NCc2ccc(OCc3ccccc3)cc2)cc1` are 5.2 µM and more than 95%.
`COc1cc(CNc2ccc(C(=N)N)cc2)ccc1OCc1ccccc1` returned an EC50 in series [1] of 0.51 µM. Besides, in series [6], the inhibition entry is “Active”. In addition, the Emax in series [2] was more than 95%.
On to `Cc1ccc(NS(=O)(=O)c2ccc(F)cc2)c(Oc2ccc(C(=N)N)cc2)c1`, for which, in [1], the EC50 was determined as 2.1 µM. Moreover, in series [2], the Emax was more than 95%.
`COc1cc(CNc2ccc3c(N)nccc3c2)ccc1OCc1ccccc1` displayed an EC50 in [1] of 3.7 µM. The molecule also displayed an Emax in series [2] of more than 95%.
Regarding H-VGRPEWWMDYQKRYG-OH, the inhibition entry in series [7] was “Active”.
Regarding `CCCCS(=O)(=O)Nc1ccc(C)cc1Oc1ccc(C(=N)N)cc1`, in [1], the concentration for a half-maximal effect (EC50) was determined as 2.2 µM. Besides, in [2], the maximum response (Emax) is more than 95%.
Taken in the same sequence, the figures for `Cc1ccc(NS(=O)(=O)c2ccccc2OC(F)(F)F)c(Oc2ccc(C(=N)N)cc2)c1` were 0.15 µM and more than 95%.
What is called half-life is the time in which the quantity being followed falls by half. A high value points to slow loss. For orientation: Kp means tissue or fluid exposure divided by exposure in the circulation. On to `COc1ccccc1S(=O)(=O)Nc1ccc(C)cc1Oc1ccc2c(N)nccc2c1`, for which the AUC is 5.66 nmol·h/g in series [8] and 0.9 µM·h in series [10]. Also, the outcome in [9] was inactive. Moreover, in series [1], the EC50 came out at 0.05 µM. Moreover, the Ki at Mu-type opioid receptor was determined as 3.73 µM; in series [3], 12.1 µM; in series [4], 2.47 µM. In addition, the half-life in [11] was less than 15 min; in [12], 19.8 min. In addition, the Ratio in series [13] was 242; in [14], 50; in [16] it was 75. In addition, in [2], the maximal response (Emax) is more than 95%. Also, the Kp in [15] is 6.3.
`COc1cc(CNc2ccccc2C(=N)N)ccc1OCc1ccccc1` returned an EC50 in series [1] of more than 100 µM. For the same molecule, the result in series [5] was inactive. In addition, in series [6], the inhibition result is “inactive”.
